Assay results: ChEMBL document CHEMBL3627716, “Structure-activity relationship studies of the lipophilic tail region of sphingosine kinase 2 inhibitors” (Bioorg Med Chem Lett, 2015)

Tests used:
[1] = target: T1, Sphingosine kinase 2 (Mus musculus) (UniProt Q9JIA7); assay: Inhibition of mouse recombinant SphK2 assessed as remaining enzyme activity at 10 uM using gamma[32P]ATP incubated for 20 mins by liquid scintillation counting method
T1 sequence (whole entry): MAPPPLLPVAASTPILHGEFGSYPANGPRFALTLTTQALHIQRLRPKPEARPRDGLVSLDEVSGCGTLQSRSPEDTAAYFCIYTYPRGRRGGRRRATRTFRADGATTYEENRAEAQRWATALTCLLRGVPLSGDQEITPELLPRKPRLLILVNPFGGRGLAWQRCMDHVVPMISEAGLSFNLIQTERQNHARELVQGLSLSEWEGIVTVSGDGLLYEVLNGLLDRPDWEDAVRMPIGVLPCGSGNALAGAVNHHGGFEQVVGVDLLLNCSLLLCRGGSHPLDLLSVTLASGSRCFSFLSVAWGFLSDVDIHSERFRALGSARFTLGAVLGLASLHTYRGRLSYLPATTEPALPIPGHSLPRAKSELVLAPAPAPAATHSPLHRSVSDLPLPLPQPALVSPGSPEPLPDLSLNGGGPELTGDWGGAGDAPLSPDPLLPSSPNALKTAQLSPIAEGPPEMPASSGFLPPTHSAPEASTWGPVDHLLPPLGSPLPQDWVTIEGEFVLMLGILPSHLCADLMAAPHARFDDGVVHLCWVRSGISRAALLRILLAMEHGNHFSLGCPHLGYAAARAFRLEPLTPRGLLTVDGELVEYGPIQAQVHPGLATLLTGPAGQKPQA
Outline: (§1)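 Cell lysate containing recombinant mouse SphK2 incubated with sphingosine and γ-[³²P]ATP, with or without inhibitor, 20 min. Reactions extracted, ³²P-S1P separated by TLC and counted by liquid scintillation. Activity reported as ³²P-S1P formed; screened at 10 μM, with some compounds also assayed at 1 μM. Each value is the mean of two experiments.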

[2] = target: T1, Sphingosine kinase 2 (Mus musculus); assay: Inhibition of mouse recombinant SphK2 assessed as remaining enzyme activity at 1 uM using gamma[32P]ATP incubated for 20 mins by liquid scintillation counting method; outline: as §1

SMILES | Activity [1] [%] | Activity [2] [%]
N=C(N)N1CCC[C@H]1c1nc(-c2ccc(CS(=O)(=O)c3ccccc3)cc2)no1 | 88 | 
N=C(N)N1CCC[C@H]1c1nc(-c2ccc(N3CCN(Cc4ccccc4)CC3)cc2)no1 | 89 | 
N=C(N)N1CC[C@H]1c1nc(-c2ccc(-c3ccccc3)cc2)no1 | 91 | 
N=C(N)N1CCC[C@H]1c1nc(-c2ccc(N3CCN(C(=O)Cc4ccccc4)CC3)cc2)no1 | 86 | 
N=C(N)N1CCC[C@H]1c1nc(-c2ccc(N3CCN(C(=O)C45CC6CC(CC(C6)C4)C5)CC3)cc2)no1 | 87 | 
CC(C)CC(=O)N1CCN(c2ccc(-c3noc([C@@H]4CCCN4C(=N)N)n3)cc2)CC1 | 90 | 
N=C(N)N1CCC[C@H]1c1nc(-c2ccc(CCc3ccccc3)cc2)no1 | 70 | 
N=C(N)N1CC[C@H]1c1nc(-c2ccc(N3CCOCC3)cc2)no1 | 94 | 
CN1CCN(c2ccc(-c3noc([C@@H]4CCN4C(=N)N)n3)cc2)CC1 | 90 | 
CCOCc1cc(C)cc(Cc2ccc(-c3noc([C@@H]4CCCN4C(=N)N)n3)cc2)c1 | 46 | 99

Results, then the compound that gave them:

Activity [1] [%] | Activity [2] [%] | SMILES
63 |  | N=C(N)N1CCC[C@H]1c1nc(-c2ccc(I)cc2)no1
12 |  | CCCCCCCCCCc1ccc(-c2noc([C@@H]3CCN3C(=N)N)n2)cc1
88 |  | CCCCCCCCc1noc([C@@H]2CCCN2C(=N)N)n1
15 | 56 | CCCCCCCCCCCCc1ccc(-c2noc([C@@H]3CCCN3C(=N)N)n2)cc1
57 |  | CCCCCCCCCCCCc1noc([C@@H]2CCCN2C(=N)N)n1
16 | 52 | CCCCCCCCCCCCCCc1ccc(-c2noc([C@@H]3CCCN3C(=N)N)n2)cc1
9 | 46 | CCCCCCCCCCc1ccc(-c2noc([C@@H]3CCCN3C(=N)N)n2)cc1
35 | 76 | CCCCCCc1ccc(-c2noc([C@@H]3CCCN3C(=N)N)n2)cc1
45 | 86 | CCCCCCc1ccc(-c2noc([C@@H]3CCN3C(=N)N)n2)cc1
52 |  | CCCCCCCCCCCCCCCCc1noc([C@@H]2CCCN2C(=N)N)n1
9 | 44 | CCCCCCCCc1ccc(-c2noc([C@@H]3CCCN3C(=N)N)n2)cc1
